Measured values taken from ChEMBL document CHEMBL3102784, “Salicylanilide diethyl phosphates: synthesis, antimicrobial activity and cytotoxicity” (Bioorg Med Chem, 2014).
Values after ≈ are worked out from the molar mass of the structure shown. Active and inactive are the calls of the source. No cut-off for these calls is given here.

What was measured:
Mycobacterium avium [1] = assay: Antimycobacterial activity against isoniazid, rifampicin, ethambutol and ofloxacin-resistant Mycobacterium avium My 330/88 after 21 days; assay type: functional; settings: My 330/88, 504 h
Procedure, shortened: (§1)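 Micromethod MIC in Šula's semisynthetic medium at 37 °C. Compounds added in DMSO at 1000 down to 0.032 µmol/L. Isoniazid standard in sterile water at 0.5–250 µmol/L. Inocula: H37Rv 10^3, M. avium 10^5, M. kansasii 10^4. Read at 14 and 21 d, plus 7 d for M. kansasii.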

Mycobacterium avium [2] = assay: Antimycobacterial activity against isoniazid, rifampicin, ethambutol and ofloxacin-resistant Mycobacterium avium My 330/88 after 14 days; assay type: functional; settings: My 330/88, 336 h; procedure, shortened: as §1
[3] = test system: Mycobacterium tuberculosis; assay: Antimycobacterial activity against Mycobacterium tuberculosis H37Rv My 331/88 after 21 days; assay type: functional; settings: H37Rv My 331/88, 504 h; procedure, shortened: as §1
[4] = test system: Mycobacterium tuberculosis; assay: Antimycobacterial activity against Mycobacterium tuberculosis H37Rv My 331/88 after 14 days; assay type: functional; settings: H37Rv My 331/88, 336 h; procedure, shortened: as §1
[5] = test system: Trichophyton mentagrophytes; assay: Antifungal activity against Trichophyton mentagrophytes 445 after 120 hrs by broth microdilution method; assay type: functional; settings: Trichophyton mentagrophytes, 445, 120 h
Procedure, shortened: (§2)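 Filamentous dermatophyte tested by broth microdilution in RPMI 1640 with glutamine, fluconazole as reference. Value expressed as IC50 relative to growth control. Read at 72 and 120 h.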

[6] = test system: Trichophyton mentagrophytes; assay: Antifungal activity against Trichophyton mentagrophytes 445 after 72 hrs by broth microdilution method; assay type: functional; settings: Trichophyton mentagrophytes, 445, 72 h; procedure, shortened: as §2
Lichtheimia corymbifera [7] = assay: Antifungal activity against Absidia corymbifera 272 after 48 hrs by broth microdilution method; assay type: functional; settings: Lichtheimia corymbifera, 272, 48 h
Procedure, shortened: (§3)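 Broth microdilution in RPMI 1640 with glutamine, fluconazole as reference. For yeasts, MIC is ≥80% growth reduction (IC80) versus control. For filamentous fungi, the value is expressed as IC50. Readings at 24 and 48 h.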

Lichtheimia corymbifera [8] = assay: Antifungal activity against Absidia corymbifera 272 after 24 hrs by broth microdilution method; assay type: functional; settings: Lichtheimia corymbifera, 272, 24 h; procedure, shortened: as §3
Aspergillus fumigatus [9] = assay: Antifungal activity against Aspergillus fumigatus 231 after 48 hrs by broth microdilution method; assay type: functional; settings: Aspergillus fumigatus, 231, 48 h; procedure, shortened: as §3
Aspergillus fumigatus [10] = assay: Antifungal activity against Aspergillus fumigatus 231 after 24 hrs by broth microdilution method; assay type: functional; settings: Aspergillus fumigatus, 231, 24 h; procedure, shortened: as §3
Trichosporon asahii [11] = assay: Antifungal activity against Trichosporon asahii 1188 after 48 hrs by broth microdilution method; assay type: functional; settings: Trichosporon asahii, 1188, 48 h; procedure, shortened: as §3
Trichosporon asahii [12] = assay: Antifungal activity against Trichosporon asahii 1188 after 24 hrs by broth microdilution method; assay type: functional; settings: Trichosporon asahii, 1188, 24 h; procedure, shortened: as §3
Pichia kudriavzevii [13] = assay: Antifungal activity against Candida krusei E28 after 48 hrs by broth microdilution method; assay type: functional; settings: E28, 48 h; procedure, shortened: as §3
Pichia kudriavzevii [14] = assay: Antifungal activity against Candida krusei E28 after 24 hrs by broth microdilution method; assay type: functional; settings: E28, 24 h; procedure, shortened: as §3
Candida albicans [15] = assay: Antifungal activity against Candida albicans ATCC 44859 after 48 hrs by broth microdilution method; assay type: functional; settings: ATCC 44859, 48 h; procedure, shortened: as §3
Candida albicans [16] = assay: Antifungal activity against Candida albicans ATCC 44859 after 24 hrs by broth microdilution method; assay type: functional; settings: ATCC 44859, 24 h; procedure, shortened: as §3
Nakaseomyces glabratus = assay: Antifungal activity against Candida glabrata 20/I at 500 micromol/L after 24 to 48 hrs by broth microdilution method; assay type: functional, organism-based; procedure, shortened: as §3
Candida tropicalis = assay: Antifungal activity against Candida tropicalis 156 at 500 micromol/L after 24 to 48 hrs by broth microdilution method; assay type: functional, organism-based; procedure, shortened: as §3
Pseudomonas aeruginosa = assay: Antibacterial activity against Pseudomonas aeruginosa CCM 1961 at 500 micromol/L after 24 to 48 hrs by broth microdilution method; assay type: functional, organism-based
Procedure, shortened: (§4)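 Broth microdilution in Mueller–Hinton broth, compounds dissolved in DMSO, tested over a dilution series from 500 downward. MIC taken as ≥95% growth reduction (IC95) versus drug-free control. Benzylpenicillin comparator. Readings at 24 and 48 h.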

Klebsiella pneumoniae [17] = assay: Antibacterial activity against ESBL-positive Klebsiella pneumoniae J 14368/08 at 500 micromol/L after 24 to 48 hrs by broth microdilution method; assay type: functional, organism-based; procedure, shortened: as §4
Klebsiella pneumoniae [18] = assay: Antibacterial activity against Klebsiella pneumoniae D 11750/08 at 500 micromol/L after 24 to 48 hrs by broth microdilution method; assay type: functional, organism-based; procedure, shortened: as §4
Escherichia coli = assay: Antibacterial activity against Escherichia coli CCM 4517 at 500 micromol/L after 24 to 48 hrs by broth microdilution method; assay type: functional, organism-based; procedure, shortened: as §4
Enterococcus sp. = assay: Antibacterial activity against Enterococcus sp. J 14365/08 at 500 micromol/L after 24 to 48 hrs by broth microdilution method; assay type: functional, organism-based; procedure, shortened: as §4
[19] = test system: Staphylococcus epidermidis; assay: Antibacterial activity against Staphylococcus epidermidis H 6966/08 after 48 hrs by broth microdilution method; assay type: functional; settings: H 6966/08, 48 h; procedure, shortened: as §4
[20] = test system: Staphylococcus epidermidis; assay: Antibacterial activity against Staphylococcus epidermidis H 6966/08 after 24 hrs by broth microdilution method; assay type: functional; settings: H 6966/08, 24 h; procedure, shortened: as §4
Staphylococcus aureus [21] = assay: Antibacterial activity against methicillin-resistant Staphylococcus aureus H 5996/08 after 48 hrs by broth microdilution method; assay type: functional; settings: H 5996/08, 48 h; procedure, shortened: as §4
Staphylococcus aureus [22] = assay: Antibacterial activity against methicillin-resistant Staphylococcus aureus H 5996/08 after 24 hrs by broth microdilution method; assay type: functional; settings: H 5996/08, 24 h; procedure, shortened: as §4
Staphylococcus aureus [23] = assay: Antibacterial activity against Staphylococcus aureus CCM 4516/08 after 48 hrs by broth microdilution method; assay type: functional; settings: CCM 4516/08, 48 h; procedure, shortened: as §4
Staphylococcus aureus [24] = assay: Antibacterial activity against Staphylococcus aureus CCM 4516/08 after 24 hrs by broth microdilution method; assay type: functional; settings: CCM 4516/08, 24 h; procedure, shortened: as §4
Mycobacterium kansasii [25] = assay: Antimycobacterial activity against Mycobacterium kansasii 6509/96 after 21 days; assay type: functional; settings: 6509/96, 504 h; procedure, shortened: as §1
Mycobacterium kansasii [26] = assay: Antimycobacterial activity against Mycobacterium kansasii 6509/96 after 14 days; assay type: functional; settings: 6509/96, 336 h; procedure, shortened: as §1
Mycobacterium kansasii [27] = assay: Antimycobacterial activity against Mycobacterium kansasii 6509/96 after 7 days; assay type: functional; settings: 6509/96, 168 h; procedure, shortened: as §1
Mycobacterium kansasii [28] = assay: Antimycobacterial activity against Mycobacterium kansasii My 235/80 after 21 days; assay type: functional; settings: My 235/80, 504 h; procedure, shortened: as §1
Mycobacterium kansasii [29] = assay: Antimycobacterial activity against Mycobacterium kansasii My 235/80 after 14 days; assay type: functional; settings: My 235/80, 336 h; procedure, shortened: as §1
HepG2 = assay: Cytotoxicity against human HepG2 cells after 24 hrs by CellTiter assay; assay type: cell-based; settings: HepG2, 24 h
Procedure, shortened: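 HepG2 cells (passage 27–33) in MEM with 10% FBS, L-glutamine and NEAA, seeded at 1×10^4 per well. Treated next day with compounds at 0.1–100 µM (or 0.1–25 µmol/L), triplicates, <1% DMSO, for 24 h at 37 °C, 5% CO2. MTS reagent added for 2 h, absorbance read at 490 nm. IC50 taken against untreated (100%) and 10% DMSO (0%) controls.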

Mycobacterium kansasii [30] = assay: Antimycobacterial activity against Mycobacterium kansasii My 235/80 after 7 days; assay type: functional; settings: My 235/80, 168 h; procedure, shortened: as §1

SMILES | MIC (Mycobacterium avium [1]) | MIC (Mycobacterium avium [2]) | MIC [3] | MIC [4] | MIC50 [5] | MIC50 [6] | MIC50 (Lichtheimia corymbifera [7]) | MIC50 (Lichtheimia corymbifera [8]) | MIC50 (Aspergillus fumigatus [9]) | MIC50 (Aspergillus fumigatus [10]) | MIC80 (Trichosporon asahii [11]) | MIC80 (Trichosporon asahii [12]) | MIC80 (Pichia kudriavzevii [13]) | MIC80 (Pichia kudriavzevii [14]) | MIC80 (Candida albicans [15]) | MIC80 (Candida albicans [16]) | Activity (Nakaseomyces glabratus) | Activity (Candida tropicalis) | Activity (Pseudomonas aeruginosa) | Activity (Klebsiella pneumoniae [17]) | other results
CCOP(=O)(OCC)Oc1ccc(Cl)cc1C(=O)Nc1ccc(Cl)c(Cl)c1 | 16 µM (≈ 7.24 µg/mL) | 16 µM (≈ 7.24 µg/mL) | 1 µM (≈ 0.453 µg/mL) | 1 µM (≈ 0.453 µg/mL) | 500 µM (≈ 226 µg/mL) | 500 µM (≈ 226 µg/mL) | > 500 µM | > 500 µM | > 500 µM | > 500 µM | > 500 µM | > 500 µM | > 500 µM | > 500 µM | > 500 µM | > 500 µM | inactive | inactive | inactive | inactive | Activity (Klebsiella pneumoniae [18]): inactive; Activity (Escherichia coli): inactive; Activity (Enterococcus sp.): inactive; MIC95 [19]: > 500 µM; MIC95 [20]: > 500 µM; MIC95 (Staphylococcus aureus [21]): > 500 µM; MIC95 (Staphylococcus aureus [22]): > 500 µM; MIC95 (Staphylococcus aureus [23]): > 500 µM; MIC95 (Staphylococcus aureus [24]): > 500 µM; MIC (Mycobacterium kansasii [25]): 4 µM (≈ 1.81 µg/mL); MIC (Mycobacterium kansasii [26]): 4 µM (≈ 1.81 µg/mL); MIC (Mycobacterium kansasii [27]): 4 µM (≈ 1.81 µg/mL); MIC (Mycobacterium kansasii [28]): 4 µM (≈ 1.81 µg/mL); MIC (Mycobacterium kansasii [29]): 4 µM (≈ 1.81 µg/mL); IC50 (HepG2): 2840 nM; MIC (Mycobacterium kansasii [30]): 4 µM (≈ 1.81 µg/mL)
CCOP(=O)(OCC)Oc1ccc(Br)cc1C(=O)Nc1ccc(Cl)c(Cl)c1 | 16 µM (≈ 7.95 µg/mL) | 16 µM (≈ 7.95 µg/mL) | 1 µM (≈ 0.497 µg/mL) | 1 µM (≈ 0.497 µg/mL) | > 500 µM | > 500 µM | > 500 µM | > 500 µM | > 500 µM | > 500 µM | > 500 µM | > 500 µM | > 500 µM | > 500 µM | > 500 µM | > 500 µM | inactive | inactive | inactive | inactive | Activity (Klebsiella pneumoniae [18]): inactive; Activity (Escherichia coli): inactive; Activity (Enterococcus sp.): inactive; MIC95 [19]: > 500 µM; MIC95 [20]: 500 µM (≈ 249 µg/mL); MIC95 (Staphylococcus aureus [21]): > 500 µM; MIC95 (Staphylococcus aureus [22]): 500 µM (≈ 249 µg/mL); MIC95 (Staphylococcus aureus [23]): > 500 µM; MIC95 (Staphylococcus aureus [24]): 500 µM (≈ 249 µg/mL); MIC (Mycobacterium kansasii [25]): 4 µM (≈ 1.99 µg/mL); MIC (Mycobacterium kansasii [26]): 4 µM (≈ 1.99 µg/mL); MIC (Mycobacterium kansasii [27]): 2 µM (≈ 0.994 µg/mL); MIC (Mycobacterium kansasii [28]): 4 µM (≈ 1.99 µg/mL); MIC (Mycobacterium kansasii [29]): 4 µM (≈ 1.99 µg/mL); IC50 (HepG2): 2040 nM; MIC (Mycobacterium kansasii [30]): 2 µM (≈ 0.994 µg/mL)
